Reference: ChEMBL document CHEMBL4024793, “Development of Stem-Cell-Mobilizing Agents Targeting CXCR4 Receptor for Peripheral Blood Stem Cell Transplantation and Beyond” (J Med Chem, 2018)
Activity calls are given as the source filed them. The rule behind the calls is not given here.

What was measured:
[1] = tested on: Rattus norvegicus; assay: Toxicity in Sprague-Dawley rat assessed as effect on lung color at 50 mg/kg/day, sc administered for 14 days relative to control; format: organism-based; conditions: in vivo, 336 h
Summary of the method: (§1)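 Non-GLP 14-day repeated-dose study in SD rats given 50 mg/kg/day SC. Major organs (liver, kidney, lung, heart) compared with vehicle for size, weight and colour. Blood analysed for hematological and biochemical parameters.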

[2] = target: Cytochrome P450 2C9 (Homo sapiens, UniProt P11712); assay: Inhibition of human liver microsomal CYP2C9; format: ADME
[3] = target: C-X-C chemokine receptor type 1 (Homo sapiens) (UniProt P25024); assay: Antagonist activity at human CXCR1 expressed in CHOK1 cells assessed as inhibition of interleukin-8-induced cAMP accumulation at 10 uM preincubated for 30 mins followed agonist addition measured after 30 to 60 mins; format: functional, cell-based
Summary of the method: (§2)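 GPCR cAMP assay with a single test concentration of 10 μM; result expressed as percentage inhibition for each chemokine receptor.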

[4] = target: Muscarinic acetylcholine receptor M2 (Homo sapiens) (UniProt P08172); assay: Displacement of [3H]AF-DX 384 from recombinant human Muscarinic M2 receptor at 10 uM after 60 mins by scintillation counting
[5] = tested on: Rattus norvegicus; assay: Toxicity in Sprague-Dawley rat assessed as effect on biochemistry parameters at 50 mg/kg/day, sc administered for 14 days relative to control; format: organism-based; conditions: in vivo, 336 h; summary of the method: as §1
[6] = target: C-C chemokine receptor type 5 (Homo sapiens) (UniProt P51681); assay: Antagonist activity at human CCR5 expressed in CHOK1 cells assessed as inhibition of CCL3-induced cAMP accumulation at 10 uM preincubated for 30 mins followed agonist addition measured after 30 to 60 mins; format: functional, cell-based; summary of the method: as §2
[7] = tested on: Mus musculus; assay: Induction hematopoietic stem cell mobilization in C57BL/6 mouse assessed as increase in CXCR4+ cells in blood at 35 mg/kg, sc measured after 2 hrs by APC-conjugated anti-CXCR4-staining based flow cytometry relative to vehicle control; format: functional
Summary of the method: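 Male C57BL/6 mice, 8–10 weeks old, received SC doses escalating through 1, 6, 20, 35 and 50 mg/kg. Blood was drawn 2 h after dosing and labelled with APC-conjugated anti-CXCR4 (clone 2B11). CXCR4⁺ cells were counted by flow cytometry, at least 60,000 events per point. Mean ± SEM, n = 3 per group, t test against vehicle.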

[8] = tested on: Mus musculus; assay: Induction of hematopoietic stem cell mobilization in C57BL/6 mouse PBMC assessed as increase in CFU-GM colonies at 35 mg/kg, sc administered on day 5 post G-CSF addition measured after 2 hrs post dose by colony forming assay; format: functional, organism-based
Summary of the method: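 Male C57BL/6 mice received G-CSF 100 µg/kg SC daily for 4 days. On day 5 they received G-CSF plus compound SC (6 or 35 mg/kg). Heparinized blood taken 2 h later; PBMCs isolated and cultured in methylcellulose medium for 10–14 days. CFU-GM colonies (aggregates of ≥50 cells) counted under an inverted microscope. 8–12 mice per group; mean ± SEM; t test against G-CSF alone.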

[9] = target: Cytochrome P450 2E1 (Homo sapiens, UniProt P05181); assay: Inhibition of human liver microsomal CYP2E1; format: ADME
[10] = tested on: Mus musculus; assay: In vivo antagonist activity at CXCR4 in C57BL/6 mouse assessed as induction of lymphocytes molization at 35 mg/kg, sc measured after 2 hrs relative to AMD3100; format: functional; design: scale not given: the % may be the effect or the level left
Summary of the method: (§3)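 C57BL/6 mice given a single SC injection at 6 or 35 mg/kg. Blood collected 2 h after dosing and analysed for total white blood cells, neutrophils, lymphocytes and monocytes.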

[11] = tested on: Rattus norvegicus; assay: Toxicity in Sprague-Dawley rat assessed as effect on hematology parameters at 50 mg/kg/day, sc administered for 14 days relative to control; format: organism-based; conditions: in vivo, 336 h; summary of the method: as §1
[12] = tested on: Rattus norvegicus; assay: Toxicity in Sprague-Dawley rat assessed as effect on lung size at 50 mg/kg/day, sc administered for 14 days relative to control; format: organism-based; conditions: in vivo, 336 h; summary of the method: as §1
[13] = target: Chemokine XC receptor 1 (Homo sapiens) (UniProt P46094); assay: Antagonist activity at human XCR1 expressed in CHOK1 cells assessed as inhibition of lymphotactin-induced cAMP accumulation at 10 uM preincubated for 30 mins followed agonist addition measured after 30 to 60 mins; format: functional, cell-based; summary of the method: as §2
[14] = target: C-C chemokine receptor type 1 (Homo sapiens) (UniProt P32246); assay: Antagonist activity at human CCR1 expressed in CHOK1 cells assessed as inhibition of CCL3-induced cAMP accumulation at 10 uM preincubated for 30 mins followed agonist addition measured after 30 to 60 mins; format: functional, cell-based; summary of the method: as §2
[15] = target: C-C chemokine receptor type 6 (Homo sapiens) (UniProt P51684); assay: Antagonist activity at human CCR6 expressed in CHOK1 cells assessed as inhibition of CCL20-induced cAMP accumulation at 10 uM preincubated for 30 mins followed agonist addition measured after 30 to 60 mins; format: functional, cell-based; summary of the method: as §2
[16] = tested on: Mus musculus; assay: In vivo antagonist activity at CXCR4 in C57BL/6 mouse assessed as induction of monocytes molization at 35 mg/kg, sc measured after 2 hrs relative to AMD3100; format: functional; design: scale not given: the % may be the effect or the level left; summary of the method: as §3
[17] = target: C-C chemokine receptor type 10 (Homo sapiens) (UniProt P46092); assay: Antagonist activity at human CCR10 expressed in CHOK1 cells assessed as inhibition of CCL27-induced cAMP accumulation at 10 uM preincubated for 30 mins followed agonist addition measured after 30 to 60 mins; format: functional, cell-based; summary of the method: as §2
[18] = tested on: Mus musculus; assay: In vivo antagonist activity at CXCR4 in C57BL/6 mouse assessed as induction of monocytes molization at 35 mg/kg, sc measured after 2 hrs relative to untreated control; format: functional
[19] = target: Voltage-gated inwardly rectifying potassium channel KCNH2 (Homo sapiens, UniProt Q12809); assay: Inhibition of human ERG expressed in CHO cells up to 100 uM by automated patch-clamp assay; format: cell-based
Summary of the method: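 hERG liability examined by patch-clamp at concentrations up to 100 μM.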

[20] = target: C-X-C chemokine receptor type 5 (Homo sapiens) (UniProt P32302); assay: Antagonist activity at human CXCR5 expressed in CHOK1 cells assessed as inhibition of CXCL13-induced cAMP accumulation at 10 uM preincubated for 30 mins followed agonist addition measured after 30 to 60 mins; format: functional, cell-based; summary of the method: as §2
[21] = tested on: Rattus norvegicus; assay: Toxicity in Sprague-Dawley rat assessed as effect on lung weight at 50 mg/kg/day, sc administered for 14 days relative to control; format: organism-based; conditions: in vivo, 336 h; summary of the method: as §1
[22] = target: C-C chemokine receptor type 7 (Homo sapiens) (UniProt P32248); assay: Antagonist activity at human CCR7 expressed in CHOK1 cells assessed as inhibition of CCL19-induced cAMP accumulation at 10 uM preincubated for 30 mins followed agonist addition measured after 30 to 60 mins; format: functional, cell-based; summary of the method: as §2
[23] = target: C-X-C chemokine receptor type 3 (Homo sapiens) (UniProt P49682); assay: Antagonist activity at human CXCR3 expressed in CHOK1 cells assessed as inhibition of CXCL11-induced cAMP accumulation at 10 uM preincubated for 30 mins followed agonist addition measured after 30 to 60 mins; format: functional, cell-based; summary of the method: as §2
[24] = Cytotoxicity against human Detroit 551 cells; format: cell-based
[25] = tested on: Mus musculus; assay: In vivo antagonist activity at CXCR4 in C57BL/6 mouse assessed as induction of lymphocytes molization at 35 mg/kg, sc measured after 2 hrs relative to untreated control; format: functional

Sequence of C-C chemokine receptor type 7 (Homo sapiens) (P32248 whole entry): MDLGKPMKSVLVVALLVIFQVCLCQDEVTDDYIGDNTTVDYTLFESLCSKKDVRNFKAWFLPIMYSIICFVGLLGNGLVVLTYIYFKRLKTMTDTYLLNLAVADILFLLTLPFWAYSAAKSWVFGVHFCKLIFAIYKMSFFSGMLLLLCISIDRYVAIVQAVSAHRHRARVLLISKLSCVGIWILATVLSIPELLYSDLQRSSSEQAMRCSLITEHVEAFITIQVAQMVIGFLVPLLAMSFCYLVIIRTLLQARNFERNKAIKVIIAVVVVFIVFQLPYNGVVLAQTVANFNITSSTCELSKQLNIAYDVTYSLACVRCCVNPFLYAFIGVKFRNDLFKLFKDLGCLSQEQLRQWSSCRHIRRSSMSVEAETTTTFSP
Sequence of Chemokine XC receptor 1 (Homo sapiens) (P46094 whole entry): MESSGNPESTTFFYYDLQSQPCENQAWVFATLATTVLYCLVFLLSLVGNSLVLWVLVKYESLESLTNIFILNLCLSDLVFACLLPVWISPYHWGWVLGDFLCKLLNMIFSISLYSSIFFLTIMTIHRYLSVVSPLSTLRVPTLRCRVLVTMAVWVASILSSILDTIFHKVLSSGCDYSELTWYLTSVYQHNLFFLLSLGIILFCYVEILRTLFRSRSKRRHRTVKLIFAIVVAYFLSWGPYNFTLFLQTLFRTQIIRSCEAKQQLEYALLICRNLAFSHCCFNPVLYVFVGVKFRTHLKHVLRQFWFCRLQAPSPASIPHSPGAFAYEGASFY
Sequence of C-C chemokine receptor type 1 (Homo sapiens) (P32246 whole entry): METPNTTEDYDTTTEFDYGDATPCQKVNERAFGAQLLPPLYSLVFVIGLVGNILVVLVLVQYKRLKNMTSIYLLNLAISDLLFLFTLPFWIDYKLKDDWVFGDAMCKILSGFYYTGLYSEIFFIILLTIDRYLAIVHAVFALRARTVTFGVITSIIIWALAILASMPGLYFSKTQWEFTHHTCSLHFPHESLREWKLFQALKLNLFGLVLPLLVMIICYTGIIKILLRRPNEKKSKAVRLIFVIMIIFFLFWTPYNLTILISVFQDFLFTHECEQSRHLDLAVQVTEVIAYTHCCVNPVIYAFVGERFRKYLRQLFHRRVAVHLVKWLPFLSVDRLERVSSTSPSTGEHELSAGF
Sequence of Muscarinic acetylcholine receptor M2 (Homo sapiens) (P08172 whole entry): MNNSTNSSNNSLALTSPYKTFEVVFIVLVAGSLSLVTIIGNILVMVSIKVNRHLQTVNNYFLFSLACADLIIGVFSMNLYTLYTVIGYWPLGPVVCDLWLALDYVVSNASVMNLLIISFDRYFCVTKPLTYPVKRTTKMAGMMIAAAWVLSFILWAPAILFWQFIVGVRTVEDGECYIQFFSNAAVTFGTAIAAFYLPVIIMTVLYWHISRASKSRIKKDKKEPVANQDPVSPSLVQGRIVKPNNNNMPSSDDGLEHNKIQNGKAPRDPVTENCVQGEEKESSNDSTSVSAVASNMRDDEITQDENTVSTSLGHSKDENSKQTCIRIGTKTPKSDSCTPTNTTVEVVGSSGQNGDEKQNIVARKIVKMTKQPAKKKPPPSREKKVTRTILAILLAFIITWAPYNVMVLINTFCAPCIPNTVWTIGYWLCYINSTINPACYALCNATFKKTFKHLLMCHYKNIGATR
Sequence of C-X-C chemokine receptor type 1 (Homo sapiens) (P25024 whole entry): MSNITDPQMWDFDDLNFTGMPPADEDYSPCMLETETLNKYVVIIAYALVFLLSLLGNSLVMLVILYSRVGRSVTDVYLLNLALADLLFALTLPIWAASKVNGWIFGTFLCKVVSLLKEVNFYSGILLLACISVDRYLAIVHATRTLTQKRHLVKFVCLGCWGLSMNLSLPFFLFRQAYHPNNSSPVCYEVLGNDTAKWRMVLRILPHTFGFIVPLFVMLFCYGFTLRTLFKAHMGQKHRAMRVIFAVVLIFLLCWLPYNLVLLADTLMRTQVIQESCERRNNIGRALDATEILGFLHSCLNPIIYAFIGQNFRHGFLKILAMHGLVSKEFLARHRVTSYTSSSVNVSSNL
Sequence of C-C chemokine receptor type 5 (Homo sapiens) (P51681 whole entry, looked up): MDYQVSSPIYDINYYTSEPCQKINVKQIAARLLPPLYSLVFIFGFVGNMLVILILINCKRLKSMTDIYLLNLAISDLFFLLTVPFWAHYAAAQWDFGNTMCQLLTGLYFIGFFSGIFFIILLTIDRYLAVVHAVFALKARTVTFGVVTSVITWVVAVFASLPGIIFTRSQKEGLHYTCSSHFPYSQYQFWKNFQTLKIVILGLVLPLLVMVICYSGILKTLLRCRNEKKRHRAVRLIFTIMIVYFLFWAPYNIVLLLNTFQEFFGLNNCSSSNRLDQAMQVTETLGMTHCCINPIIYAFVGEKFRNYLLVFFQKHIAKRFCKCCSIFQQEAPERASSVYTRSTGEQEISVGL
Sequence of Cytochrome P450 2C9 (P11712 whole entry): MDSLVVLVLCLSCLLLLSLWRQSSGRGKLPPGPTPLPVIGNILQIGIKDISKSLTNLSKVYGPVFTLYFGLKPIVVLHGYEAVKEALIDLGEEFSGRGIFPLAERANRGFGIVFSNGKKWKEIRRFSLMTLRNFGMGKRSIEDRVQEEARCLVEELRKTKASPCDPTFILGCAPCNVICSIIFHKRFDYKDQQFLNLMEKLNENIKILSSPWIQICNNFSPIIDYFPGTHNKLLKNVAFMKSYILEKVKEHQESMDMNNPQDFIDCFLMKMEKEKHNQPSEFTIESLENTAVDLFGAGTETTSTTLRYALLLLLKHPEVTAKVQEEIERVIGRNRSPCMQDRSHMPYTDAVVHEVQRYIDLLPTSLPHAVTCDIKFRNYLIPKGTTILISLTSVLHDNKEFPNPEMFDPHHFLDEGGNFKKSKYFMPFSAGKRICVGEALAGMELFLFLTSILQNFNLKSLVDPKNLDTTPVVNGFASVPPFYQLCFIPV
Sequence of Voltage-gated inwardly rectifying potassium channel KCNH2 (Q12809 whole entry): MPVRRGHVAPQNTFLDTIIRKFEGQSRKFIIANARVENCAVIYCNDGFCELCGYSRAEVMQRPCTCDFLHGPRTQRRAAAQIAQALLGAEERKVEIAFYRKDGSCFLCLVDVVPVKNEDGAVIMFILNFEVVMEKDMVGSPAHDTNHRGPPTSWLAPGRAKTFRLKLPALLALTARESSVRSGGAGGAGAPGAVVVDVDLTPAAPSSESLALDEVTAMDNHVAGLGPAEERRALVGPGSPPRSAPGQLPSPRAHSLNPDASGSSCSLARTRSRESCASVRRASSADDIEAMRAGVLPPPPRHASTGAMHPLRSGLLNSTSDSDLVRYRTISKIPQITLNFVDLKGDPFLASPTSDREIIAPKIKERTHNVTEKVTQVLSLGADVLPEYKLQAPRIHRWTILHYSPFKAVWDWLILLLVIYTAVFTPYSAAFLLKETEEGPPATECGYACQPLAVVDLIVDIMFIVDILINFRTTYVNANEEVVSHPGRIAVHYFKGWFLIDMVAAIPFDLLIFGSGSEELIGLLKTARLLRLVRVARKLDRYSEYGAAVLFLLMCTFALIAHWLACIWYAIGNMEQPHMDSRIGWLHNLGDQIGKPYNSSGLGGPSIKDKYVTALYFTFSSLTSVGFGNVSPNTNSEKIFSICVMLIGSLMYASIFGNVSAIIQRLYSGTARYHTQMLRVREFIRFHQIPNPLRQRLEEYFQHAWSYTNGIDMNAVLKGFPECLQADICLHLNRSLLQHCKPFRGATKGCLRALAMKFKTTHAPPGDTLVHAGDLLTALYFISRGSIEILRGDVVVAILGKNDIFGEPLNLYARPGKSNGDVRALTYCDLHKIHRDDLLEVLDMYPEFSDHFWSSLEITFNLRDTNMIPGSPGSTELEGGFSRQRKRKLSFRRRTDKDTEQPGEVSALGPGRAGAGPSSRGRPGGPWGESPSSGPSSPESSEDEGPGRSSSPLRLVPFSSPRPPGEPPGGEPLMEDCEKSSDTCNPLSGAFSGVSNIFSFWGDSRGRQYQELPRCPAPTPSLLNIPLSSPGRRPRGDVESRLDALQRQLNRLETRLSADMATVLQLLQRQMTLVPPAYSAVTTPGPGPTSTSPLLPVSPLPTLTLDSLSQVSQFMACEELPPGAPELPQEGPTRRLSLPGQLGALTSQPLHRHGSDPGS
Sequence of C-X-C chemokine receptor type 3 (Homo sapiens) (P49682 whole entry): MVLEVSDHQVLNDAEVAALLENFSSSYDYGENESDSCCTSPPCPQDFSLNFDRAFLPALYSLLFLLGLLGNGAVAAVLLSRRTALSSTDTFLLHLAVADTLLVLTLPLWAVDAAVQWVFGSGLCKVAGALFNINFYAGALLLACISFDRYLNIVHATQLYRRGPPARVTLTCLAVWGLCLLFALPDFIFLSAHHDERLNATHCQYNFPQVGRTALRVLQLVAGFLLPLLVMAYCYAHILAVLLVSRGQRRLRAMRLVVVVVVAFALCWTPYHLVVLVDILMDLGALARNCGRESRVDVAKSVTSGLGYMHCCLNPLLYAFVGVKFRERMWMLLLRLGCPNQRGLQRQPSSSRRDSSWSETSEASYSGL
Sequence of C-C chemokine receptor type 10 (Homo sapiens) (P46092 whole entry): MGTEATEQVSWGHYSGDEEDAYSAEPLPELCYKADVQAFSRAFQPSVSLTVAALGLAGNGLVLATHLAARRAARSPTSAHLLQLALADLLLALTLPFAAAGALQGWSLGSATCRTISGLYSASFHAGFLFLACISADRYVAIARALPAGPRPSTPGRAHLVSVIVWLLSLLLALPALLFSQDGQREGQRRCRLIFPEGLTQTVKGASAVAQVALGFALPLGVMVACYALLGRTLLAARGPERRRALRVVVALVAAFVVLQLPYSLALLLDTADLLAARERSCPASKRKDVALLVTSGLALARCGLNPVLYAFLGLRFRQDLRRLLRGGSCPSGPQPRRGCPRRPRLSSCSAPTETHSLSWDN

For `Cc1cc(NC2CCN(C(=O)CCNCC(=O)O)CC2)nc(NCc2cn(CCCNCCCNC3CCCCC3)nn2)n1`, the Activity [1] was “Non-Toxic”, the IC50 [2] was greater than 100 µM and the Efficacy [3] was 0.3%. For the same compound, the inhibition [4] was 70%, the Activity [5] was “Non-Toxic” and the Efficacy [6] was 0.5%. The “fold change (FC)” value [7] was 3, the Activity [8] was “Active” and the IC50 [9] was greater than 100 µM. The Activity [10] was 30 - 50%, the Activity [11] was “Non-Toxic” and the Activity [12] was “Non-Toxic”. The Efficacy [13] was -2.8%, the Efficacy [14] was -1.2% and the Efficacy [15] was -2.2%. The Activity [16] was 30 - 50%, the Efficacy [17] was 0.5% and the “fold change (FC)” value [18] was 2 - 4. For the same compound, the “inhibition (INH)” value [19] was “Not Active”, the Efficacy [20] was -11% and the Activity [21] was “Non-Toxic”. It also gave an Efficacy [22] of -4.2%, an Efficacy [23] of -7.6% and a CC50 [24] greater than 100 µM. For the same compound, the “fold change (FC)” value [25] was 2 - 4.
